Test results taken from ChEMBL document CHEMBL2086278, “Synthesis and biological evaluation of ester prodrugs of Benzafibrate as orally active hypolipidemic agents” (Eur J Med Chem, 2012).

Experiments:
[1] = system: Mus musculus; experiment: Hypolipidemic activity in Swiss albino mouse assessed as reduction in plasma triglyceride level at 50 mg/kg, po for 8 days measured on day 9 by spectrophotometry relative to control; assay type: functional; parameters: scale not given: the % may be the effect or the level left
Outline: (§1)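 Male Swiss albino mice, 21–30 g, chow fed, acclimatised 1 week; n = 10/group. Oral gavage 50 mg/kg/day for 8 days, suspended in Tween-80 5 µL/mL in 0.5% CMC (10 mL/kg); vehicle controls. Fasted 12 h; day 9 blood taken 1 h post-dose under mild ether. Plasma (4000 rpm, 10 min) TG/TC by spectrophotometric kit; % fall vs control; mean ± SE, ANOVA with Dunnett's.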

[2] = system: Mus musculus; experiment: Hypolipidemic activity in Swiss albino mouse assessed as reduction in plasma total cholesterol level at 50 mg/kg, po for 8 days measured on day 9 by spectrophotometry relative to control; assay type: functional; parameters: scale not given: the % may be the effect or the level left; outline: as §1
[3] = Octanol-phosphate buffer partition coefficient, log P of the compound at pH 7.4 by HPLC analysis; assay type: physicochemical
Outline: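 1-Octanol and 0.2 M phosphate buffer pH 7.4, mutually pre-saturated 24 h. Compound shaken between 5 mL of each phase for 60 min at 400 rpm, 25 °C, then centrifuged at 3500 rpm for 5 min. Each phase quantified by HPLC at 254 nm. log P = log of octanol/un-ionized aqueous concentration ratio, mean of triplicate.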

[4] = Aqueous stability of the compound in 0.2 M hydrochloric acid buffer solution at pH 1 at 40 degC after 4 hrs by HPLC analysis; assay type: physicochemical; conditions: pH 1, 4 h
Outline: (§2)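 10 mg test compound in 10 mL buffer shaken at 400 rpm, 40 °C, 4 h. Buffers: 0.2 M HCl pH 1.0, 0.1 M citric acid pH 3.0, 0.1 M phosphate pH 5.2, 0.2 M phosphate pH 7.4, 0.1 M boric acid pH 9.0. Filtered 0.20 µm; filtrate analysed by HPLC at 254 nm (C-8 column, gradient) for bezafibrate formed / % hydrolysed.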

[5] = Aqueous stability of the compound in 0.1 M citric acid buffer at pH 3 at 40 degC after 4 hrs by HPLC analysis; assay type: physicochemical; conditions: pH 3, 4 h; outline: as §2
[6] = Prodrug conversion in 0.1 M phosphate buffer solution assessed as benzofibrate formation at pH 5.2 at 40 degC after 4 hrs by HPLC analysis; assay type: physicochemical; conditions: pH 5.2, 4 h; outline: as §2
[7] = Prodrug conversion in 0.2 M phosphate buffer solution assessed as benzofibrate formation at pH 7.4 at 40 degC after 4 hrs by HPLC analysis; conditions: pH 7.4, 4 h
[8] = Prodrug conversion in 0.1 M boric acid buffer solution assessed as benzofibrate formation at pH 9.0 at 40 degC after 4 hrs by HPLC analysis; conditions: pH 9, 4 h
[9] = system: Mus musculus; experiment: Hypolipidemic activity in Swiss albino mouse assessed as reduction in plasma total cholesterol level at 100 mg/kg, po for 8 days measured on day 9 by spectrophotometry relative to control; assay type: functional; parameters: scale not given: the % may be the effect or the level left
Outline: (§3)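 Dose-response in male Swiss albino mice (21–30 g, chow fed): oral dosing at 10, 30 or 100 mg/kg/day, vehicle Tween-80 in 0.5% CMC. Plasma triglyceride and total cholesterol measured spectrophotometrically with a commercial kit; % fall relative to untreated control.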

[10] = system: Mus musculus; experiment: Hypolipidemic activity in Swiss albino mouse assessed as reduction in plasma triglyceride level at 10 mg/kg, po for 8 days measured on day 9 by spectrophotometry relative to control; assay type: functional; parameters: scale not given: the % may be the effect or the level left; outline: as §3
[11] = system: Mus musculus; experiment: Hypolipidemic activity in Swiss albino mouse assessed as reduction in plasma triglyceride level at 30 mg/kg, po for 8 days measured on day 9 by spectrophotometry relative to control; assay type: functional; parameters: scale not given: the % may be the effect or the level left; outline: as §3
[12] = system: Mus musculus; experiment: Hypolipidemic activity in Swiss albino mouse assessed as reduction in plasma triglyceride level at 100 mg/kg, po for 8 days measured on day 9 by spectrophotometry relative to control; assay type: functional; parameters: scale not given: the % may be the effect or the level left; outline: as §3
[13] = system: Mus musculus; experiment: Hypolipidemic activity in Swiss albino mouse assessed as reduction in plasma total cholesterol level at 10 mg/kg, po for 8 days measured on day 9 by spectrophotometry relative to control; assay type: functional; parameters: scale not given: the % may be the effect or the level left; outline: as §3
[14] = system: Mus musculus; experiment: Hypolipidemic activity in Swiss albino mouse assessed as reduction in plasma total cholesterol level at 30 mg/kg, po for 8 days measured on day 9 by spectrophotometry relative to control; assay type: functional; parameters: scale not given: the % may be the effect or the level left; outline: as §3

Row | SMILES | logD [3] | Stability [4] | Stability [5] | Drug metabolism [6] | Drug metabolism [7] | Drug metabolism [8] | Activity [1] | Activity [2] | Activity [9] | Activity [10] | Activity [11] | Activity [12] | Activity [13] | Activity [14]
1 | CC(C)OC(=O)OC(C)OC(=O)C(C)(C)Oc1ccc(CCNC(=O)c2ccc(Cl)cc2)cc1 (stereo not drawn) |  |  |  |  |  |  | 3.9% | -5.6% |  |  |  |  |  | 
2 | CC(C)OC(=O)OCOC(=O)C(C)(C)Oc1ccc(CCNC(=O)c2ccc(Cl)cc2)cc1 |  |  |  |  |  |  | 3% | 3% |  |  |  |  |  | 
3 | CC(C)(Oc1ccc(CCNC(=O)c2ccc(Cl)cc2)cc1)C(=O)OCCN1CCOCC1 | 5.1 | Stable | Stable | 6.3 µg/mL | 6.2 µg/mL | 8.8 µg/mL | 11.8% | 3% |  |  |  |  |  | 

Second part, led by results:

Row | logD [3] | Stability [4] | Stability [5] | Drug metabolism [6] | Drug metabolism [7] | Drug metabolism [8] | SMILES | Activity [1] | Activity [2] | Activity [9] | Activity [10] | Activity [11] | Activity [12] | Activity [13] | Activity [14]
4 | 5.1 | Stable | Stable | 1.7 µg/mL | 2.2 µg/mL | 0.8 µg/mL | CC(C)(C)C(=O)OCOC(=O)C(C)(C)Oc1ccc(CCNC(=O)c2ccc(Cl)cc2)cc1 | 18.8% | 3.4% |  |  |  |  |  | 
5 | 4.5 | Stable | Stable | 0.2 µg/mL | 0.9 µg/mL | 6.6 µg/mL | CC(=O)OC(C)OC(=O)C(C)(C)Oc1ccc(CCNC(=O)c2ccc(Cl)cc2)cc1 (stereo not drawn) | 17.2% | 4.3% |  |  |  |  |  | 
6 | 3.8 | Stable | Stable | 0.7 µg/mL | 1.8 µg/mL | 2.5 µg/mL | CC(=O)OCCOC(=O)C(C)(C)Oc1ccc(CCNC(=O)c2ccc(Cl)cc2)cc1 | 9.6% | 2.4% |  |  |  |  |  | 
7 | 3.1 | Stable | Stable | 0.2 µg/mL | 0.5 µg/mL | 2.6 µg/mL | Cc1oc(=O)oc1COC(=O)C(C)(C)Oc1ccc(CCNC(=O)c2ccc(Cl)cc2)cc1 | 30.2% | 13% | 4% | 3.51% | 27.1% | 22.3% | 4.9% | 2%
8 | 1.5 |  |  |  |  |  | CC(C)(Oc1ccc(CCNC(=O)c2ccc(Cl)cc2)cc1)C(=O)O [BEZAFIBRATE] | 11.4% | 10.4% |  |  |  |  |  | 
